Published values of several laboratories.
Protocols differ between the studies behind these lines.
Target: Casein kinase I isoform gamma-2 (CSNK1G2, Homo sapiens, UniProt P78368)

c1cnn2ncc(-c3ccnc(N4CCC45COC5)n3)c2c1 — remaining binding (binding; 1 µM): 77%
c1cncc(-c2cccc(Nc3nccc(NC4CCCCC4)n3)c2)c1 — remaining binding (binding, competition with immobilised ligand; 10 µM): 80%
COc1cnc(Nc2cccc(S(N)(=O)=O)c2)nc1N1CCN(c2ccccc2)C(=O)C1 — remaining binding (binding, competition with immobilised ligand; 1 µM): 96%
CC(C)(C)c1ccc(-c2nc(CBr)nn2-c2cccc(O)c2)cc1 — remaining binding (cell-free assay, competition with immobilised ligand; 10 µM): 93%
O=C1CCc2cc(Nc3cc(OC4CCOCC4)c([N+](=O)[O-])cc3Cl)ccc2N1 — remaining binding (cell-free assay, competition with immobilised ligand; 1 µM): 88%
COc1ncc2cc3ccccc3nc2c1C#N — remaining binding (cell-free assay, competition with immobilised ligand; 5 µM): 98%
CC1=C(C#N)C(c2ccc3c(c2)c(NC(=O)c2ccccc2C)nn3C)C(C#N)=C(C)N1 — remaining binding (cell-free assay, competition with immobilised ligand; 1 µM): 95%
CN(C)c1ncc(F)c(-c2cnn3ncccc23)n1 — remaining binding (binding; 1 µM): 90%
COc1ccc2c(c1)O[C@@H](c1ccc(OC)c(OC)c1)C[C@H]2NC(=O)C1(c2ccc3c(c2)OC(F)(F)O3)CC1 — remaining binding (cell-free assay, competition with immobilised ligand; 1 µM): 88%
C[C@@H]1CCN(c2nccc(-c3cnn4ncccc34)n2)C1 — remaining binding (binding; 1 µM): 62%
O=C(N1CCS(=O)(=O)CC1)N1C[C@H](c2ccc(OC(F)(F)F)cc2)C[C@H](c2nc(C3CC3)no2)C1 — remaining binding (cell-free assay, competition with immobilised ligand; 1 µM): 89%
CN(C)c1nccc(-c2cnc3ncccn23)n1 — remaining binding (binding; 1 µM): 89%
Cc1cnc(Nc2ccc(C(=O)N3CCC(N4CCCC4)CC3)cc2)nc1-c1cc2ccccc2s1 — remaining binding (binding, competition with immobilised ligand; 1 µM): 100%
Cn1cc(Cl)c2c(Oc3c(F)cc(Nc4cc(Cl)nc(N)n4)cc3F)ccnc21 — remaining binding (cell-free assay, competition with immobilised ligand; 0.1 µM): 83%
CC1CCCN1c1nccc(-c2cnn3ncccc23)n1 (centres unmarked) — remaining binding (binding; 1 µM): 77%
O=C(c1ccc(Nc2ncc(Cl)c(-c3cc4ccccc4s3)n2)cc1)N1CCC(N2CCCC2)CC1 — remaining binding (binding, competition with immobilised ligand; 1 µM): 100%
O=C(NCC1CCOCC1)c1n[nH]cc1NC(=O)c1c(F)cccc1F — remaining binding (binding, competition with immobilised ligand; 1 µM): 83%
O=C(NCCCN1CCOCC1)c1ccc(Nc2nccc(-c3cc4ccccc4s3)n2)cc1 — remaining binding (binding, competition with immobilised ligand; 1 µM): 100%
N[C@@H]1CCN(c2nccc(-c3cnn4ncccc34)n2)C1 — remaining binding (binding; 1 µM): 82%
CN([C@@H]1CCc2c(CC(=O)O)c3ccccc3n2C1)S(=O)(=O)c1ccc(F)cc1 — remaining binding (cell-free assay, competition with immobilised ligand; 1 µM): 100%
